What was measured:
[1] = twice‐daily dosing for 2 weeks; healthy elderly and patients with mild to moderate Alzheimer's disease; cited from earlier work
human calpain‐1 = target: T1, human calpain‐1 (Homo sapiens, UniProt P07384); experiment: In vitro calpain assay; format: biochemical; details: read-out: K i for human calpain‐1; purified human calpain‐1; means ± SEM of three experiments or single experiment
T1 sequence (P07384 1-714): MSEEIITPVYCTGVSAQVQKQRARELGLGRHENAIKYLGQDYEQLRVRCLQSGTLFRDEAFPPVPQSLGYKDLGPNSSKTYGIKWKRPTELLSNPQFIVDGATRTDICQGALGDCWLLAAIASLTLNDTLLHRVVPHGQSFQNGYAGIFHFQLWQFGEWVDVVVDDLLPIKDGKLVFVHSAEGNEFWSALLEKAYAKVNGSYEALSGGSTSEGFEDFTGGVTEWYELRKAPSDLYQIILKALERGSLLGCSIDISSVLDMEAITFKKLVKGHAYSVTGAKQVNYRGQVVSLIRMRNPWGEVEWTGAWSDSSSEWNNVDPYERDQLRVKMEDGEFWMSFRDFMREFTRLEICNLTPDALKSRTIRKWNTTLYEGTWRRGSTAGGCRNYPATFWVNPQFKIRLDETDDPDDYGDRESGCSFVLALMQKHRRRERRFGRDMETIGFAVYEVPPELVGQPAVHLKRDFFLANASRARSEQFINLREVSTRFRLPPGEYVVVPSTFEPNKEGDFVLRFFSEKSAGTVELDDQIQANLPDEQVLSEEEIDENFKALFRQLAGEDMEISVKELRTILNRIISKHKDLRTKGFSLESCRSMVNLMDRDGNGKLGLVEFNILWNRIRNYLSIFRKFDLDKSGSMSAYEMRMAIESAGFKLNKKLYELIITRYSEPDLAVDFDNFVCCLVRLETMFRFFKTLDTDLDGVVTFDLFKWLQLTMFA
T1 sequence (P04632 1-268 partner): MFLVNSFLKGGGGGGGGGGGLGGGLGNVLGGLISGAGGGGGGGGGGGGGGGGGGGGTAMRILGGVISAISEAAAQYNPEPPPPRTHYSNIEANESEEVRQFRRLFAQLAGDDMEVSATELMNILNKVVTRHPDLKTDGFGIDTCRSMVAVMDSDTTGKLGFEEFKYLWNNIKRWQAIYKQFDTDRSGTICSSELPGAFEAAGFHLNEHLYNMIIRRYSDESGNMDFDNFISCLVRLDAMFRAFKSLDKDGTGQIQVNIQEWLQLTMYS
Summary of the method: (§1)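 Enzymes were purified human erythrocyte calpain-1 (8 μg) or bacterially expressed recombinant human calpain-2. Buffer was 60 mM imidazole-HCl pH 7.3 with 5 mM CaCl₂, 5 mM cysteine, 2.5 mM β-mercaptoethanol, 0.5 mM Suc-Leu-Tyr-AMC and test compound (0–20 μM). Reactions were started with enzyme and run at 30°C for 15 min, reading AMC fluorescence (380/450 nm) every 30 s. IC50 came from sigmoidal fits of linear rates; Ki from mean IC50 assuming competitive binding.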

rec human calpain‐2 = target: T2, rec human calpain‐2 (Homo sapiens, UniProt P17655); experiment: In vitro calpain assay; format: biochemical
T2 sequence (P17655 1-700): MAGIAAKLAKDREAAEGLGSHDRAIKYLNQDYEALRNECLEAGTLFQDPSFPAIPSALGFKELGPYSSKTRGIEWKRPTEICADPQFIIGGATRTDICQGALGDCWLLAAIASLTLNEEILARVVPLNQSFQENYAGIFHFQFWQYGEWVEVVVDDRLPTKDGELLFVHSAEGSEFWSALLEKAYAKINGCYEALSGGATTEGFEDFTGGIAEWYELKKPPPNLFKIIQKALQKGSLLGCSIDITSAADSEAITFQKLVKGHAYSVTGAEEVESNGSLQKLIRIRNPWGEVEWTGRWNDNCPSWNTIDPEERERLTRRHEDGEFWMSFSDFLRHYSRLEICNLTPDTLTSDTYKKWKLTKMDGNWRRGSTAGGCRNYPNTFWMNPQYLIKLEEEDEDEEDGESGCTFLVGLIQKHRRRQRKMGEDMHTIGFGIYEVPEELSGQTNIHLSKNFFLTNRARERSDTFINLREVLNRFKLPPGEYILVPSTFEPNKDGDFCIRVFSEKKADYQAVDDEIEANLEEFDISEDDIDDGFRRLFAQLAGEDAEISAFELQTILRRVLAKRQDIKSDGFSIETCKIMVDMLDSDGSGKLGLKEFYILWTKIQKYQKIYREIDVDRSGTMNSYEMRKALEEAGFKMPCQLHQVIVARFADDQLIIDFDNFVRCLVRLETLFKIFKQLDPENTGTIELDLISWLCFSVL
Summary of the method: as §1

mouse calpain‐1 = target: T3, mouse calpain‐1 (Mus musculus, UniProt O35350); experiment: Ex‐vivo calpain assay, mouse pons‐cerebellum membrane fractions, 20 μM calcium; format: biochemical; details: read-out: IC50 for mouse calpain‐1, endogenous brain calpain‐1, membrane fractions
T3 sequence (O35350 1-713): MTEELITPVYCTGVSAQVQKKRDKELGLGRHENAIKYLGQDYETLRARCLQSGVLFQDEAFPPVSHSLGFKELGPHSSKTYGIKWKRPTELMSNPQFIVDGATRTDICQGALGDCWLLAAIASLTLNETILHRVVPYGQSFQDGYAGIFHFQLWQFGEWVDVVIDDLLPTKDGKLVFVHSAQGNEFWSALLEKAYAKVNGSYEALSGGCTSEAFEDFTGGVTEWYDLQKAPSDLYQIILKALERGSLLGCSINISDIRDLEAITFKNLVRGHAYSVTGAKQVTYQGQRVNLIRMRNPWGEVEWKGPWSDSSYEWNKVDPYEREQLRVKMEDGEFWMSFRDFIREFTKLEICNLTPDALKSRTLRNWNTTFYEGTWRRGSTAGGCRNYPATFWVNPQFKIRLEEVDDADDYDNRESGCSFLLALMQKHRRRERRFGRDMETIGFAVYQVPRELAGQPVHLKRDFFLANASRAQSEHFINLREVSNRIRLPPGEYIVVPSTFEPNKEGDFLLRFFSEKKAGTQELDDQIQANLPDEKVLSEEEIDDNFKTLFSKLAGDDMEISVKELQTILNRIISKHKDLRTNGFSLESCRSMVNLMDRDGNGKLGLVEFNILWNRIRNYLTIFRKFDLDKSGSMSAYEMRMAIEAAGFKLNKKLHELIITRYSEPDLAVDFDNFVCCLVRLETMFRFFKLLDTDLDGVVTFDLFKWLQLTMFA
T3 sequence (O88456 1-268 partner): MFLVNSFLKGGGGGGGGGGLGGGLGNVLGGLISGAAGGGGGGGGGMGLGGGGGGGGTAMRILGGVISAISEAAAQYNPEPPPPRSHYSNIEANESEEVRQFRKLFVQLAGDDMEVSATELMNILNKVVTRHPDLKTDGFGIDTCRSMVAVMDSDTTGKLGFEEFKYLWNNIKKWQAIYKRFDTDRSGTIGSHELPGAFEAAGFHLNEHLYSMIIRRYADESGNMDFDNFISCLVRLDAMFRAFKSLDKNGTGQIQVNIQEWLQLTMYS
Summary of the method: (§2)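 Membrane fractions from mouse pons-cerebellum were resuspended in 60 mM imidazole-HCl pH 7.3 with 5 mM cysteine and 2.5 mM β-mercaptoethanol and exposed to test compound concentrations. Calpain-1 was assayed in wild-type membranes with 20 μM calcium. Calpain-2 was assayed in calpain-1 knockout membranes with 2 mM calcium. Substrate was Suc-Leu-Tyr-AMC (0.5 mM). Two experiments.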

mouse calpain‐2 = target: T4, mouse calpain‐2 (Mus musculus, UniProt O08529); experiment: Ex‐vivo calpain assay, mouse pons‐cerebellum membrane fractions, 2 mM calcium; format: biochemical; details: mouse brain enzymes
T4 sequence (O08529 1-700): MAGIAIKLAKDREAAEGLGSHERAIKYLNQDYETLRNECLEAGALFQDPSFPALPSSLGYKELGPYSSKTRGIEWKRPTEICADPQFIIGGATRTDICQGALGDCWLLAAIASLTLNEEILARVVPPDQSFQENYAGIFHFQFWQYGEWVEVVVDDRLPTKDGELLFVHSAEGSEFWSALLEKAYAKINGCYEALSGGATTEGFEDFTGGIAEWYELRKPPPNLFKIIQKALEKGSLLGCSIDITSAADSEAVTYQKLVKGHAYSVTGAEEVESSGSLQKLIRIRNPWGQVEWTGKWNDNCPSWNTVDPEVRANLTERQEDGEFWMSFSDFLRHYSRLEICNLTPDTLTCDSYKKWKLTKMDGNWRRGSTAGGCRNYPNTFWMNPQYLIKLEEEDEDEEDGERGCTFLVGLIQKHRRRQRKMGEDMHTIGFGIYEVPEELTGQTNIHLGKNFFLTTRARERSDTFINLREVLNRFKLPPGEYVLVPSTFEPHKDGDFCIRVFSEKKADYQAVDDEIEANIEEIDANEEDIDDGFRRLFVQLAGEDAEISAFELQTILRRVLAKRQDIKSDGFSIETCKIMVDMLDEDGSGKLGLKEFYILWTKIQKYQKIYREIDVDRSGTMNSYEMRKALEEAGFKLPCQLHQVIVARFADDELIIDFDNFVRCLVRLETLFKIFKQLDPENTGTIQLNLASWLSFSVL
T4 sequence (O88456 1-268 partner): T3 sequence (O88456 1-268 partner)
Summary of the method: as §2

calpain‐2 = details: reported; cited from earlier work

Ki (human calpain‐1) [nM] | Ratio 1/2 (K i calpain‐1 / calpain‐2) (rec human calpain‐2; human enzymes) | Ki (rec human calpain‐2; read-out: K i for rec human calpain‐2, recombinant human calpain‐2, means ± SEM of three experiments or single experiment) [nM] | IC50 (mouse calpain‐1) [nM] | Ratio 1/2 (IC50 calpain‐1 / calpain‐2) (mouse calpain‐2) | Structure (SMILES) | adverse effects in Phase I [1] | difference in K i values for calpain‐2 vs calpain‐1 (calpain‐2) [fold]
– | – | – | – | – | O=C(NC1CC1)C(=O)C(Cc1ccccc1)NC(=O)[C@H]1CCC(=O)N1Cc1ccccc1 (stereo partly shown) [ABT‐957] | did not result in significant adverse effects | –
124 ± 6 | 2.3 | 55 ± 7 | 1130 | 26 | CCC(NC(=O)[C@H](CC(C)C)NC(=O)OCc1ccccc1)C(=O)C(=O)NCc1cc(OC)cc(OC)c1 (stereo partly shown) [Compound C2I, Z‐Leu‐Abu‐CONH‐CH2‐C6H3(3,5‐(OMe)2)] | – | 100
